# Compound activity as filed in PubChem BioAssay.
# Rows were chosen to be rich in hits. Some 3.6% of all compounds tested hit in one or more screens of this group.
# ATG4B inh – inhibitors of human ATG4B cysteine protease; 0.51% of 340,000 active; Q9Y4P1; ATG4B cleavage of LC3-PLA2, NBD-HPC fluorescence, 1 h; AID 504462; inhibition, % at 8.33 µM; in the data active = inhibition above about 40%
# SENP1 inh – SENP1 (human) catalytic domain inhibition; Q9P0U3; recombinant SENP1 catalytic domain, CyPet-SUMO1-YPet FRET cleavage; inhibition, % at 10 µM; 0.21% of 360,000 active;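 active = inhibition at least 30% at 10 µM, raw YFP signal under a set limit, fluorescence ratio 0.5 to 1.5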
# Target sequence (Q9P0U3 419-644 limits assumed): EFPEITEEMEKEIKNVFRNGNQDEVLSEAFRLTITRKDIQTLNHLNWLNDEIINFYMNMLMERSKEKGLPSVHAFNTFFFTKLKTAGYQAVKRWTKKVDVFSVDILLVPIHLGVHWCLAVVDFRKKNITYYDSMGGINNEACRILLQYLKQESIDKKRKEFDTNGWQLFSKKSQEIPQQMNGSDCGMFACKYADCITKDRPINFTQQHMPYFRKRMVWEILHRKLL
#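 Controls: no-enzyme wells low, DMSO-plus-enzyme wells high control. Test system: human recombinant His6-tagged SENP1 catalytic domain enzyme. Reagent: SFCypet-SUMO1-SFYpet FRET protein substrate, 25 nM final. Doses: one dose per compound, 10 µM, 0.5% DMSO. Detection: FRET, CFP and YFP emission. Timing: 50 min reaction at room temperature.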
# NadD inh – NadD (S. aureus) enzyme inhibition | purified NadD enzyme, colorimetric absorbance read-out | inhibition, % at 20 µM | 0.78% of 360,000 active | AID 602399; in the data active = inhibition above about 26%
# UCH37 inh – human UCH37 deubiquitinating enzyme inhibition; purified proteasome/UCH37, Ub-AMC cleavage fluorescence; Q9Y5K5; inhibition, % (no concentration beside the values); 0.33% of 330,000 active;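 active = mean inhibition over replicate wells above about 20%, limit read from the data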
# Target sequence (Q9Y5K5 whole entry, looked up): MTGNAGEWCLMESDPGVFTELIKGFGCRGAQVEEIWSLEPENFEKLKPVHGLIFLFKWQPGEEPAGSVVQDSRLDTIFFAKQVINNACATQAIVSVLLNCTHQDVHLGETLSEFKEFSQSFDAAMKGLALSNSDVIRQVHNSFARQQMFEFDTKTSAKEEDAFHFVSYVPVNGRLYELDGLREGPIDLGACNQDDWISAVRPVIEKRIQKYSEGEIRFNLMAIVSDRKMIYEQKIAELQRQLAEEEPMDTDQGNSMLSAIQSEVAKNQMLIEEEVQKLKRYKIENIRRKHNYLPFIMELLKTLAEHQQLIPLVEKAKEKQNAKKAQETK
#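 Schedule: 30 min plus 25 min, room temperature / Material: human UCH37 within purified proteasomes / Technique: AMC fluorescence intensity at 355/460 nm / Buffer or medium: pH 7.4 Tris-HCl (50 mM) with ovalbumin, ATP-MgCl2, DTT / Controls: wells without proteasome as full block, compound-free enzyme plus substrate as uninhibited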
# GRIN3A LBD mod – NR3A (human) ligand-binding domain modulation; NR3A LBD differential scanning fluorimetry, Tm shift; 0% = protein alone, 100% = glycine-bound protein; Tm shift relative to glycine control, % at 25 µM; 2.5% of 340,000 active; AID 1259313;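 active = melting temperature shift of at least 10% of the positive control shift, at one fixed dose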
# A number is an active result; – = inactive; · = no result shown.
SMILES,ATG4B inh,SENP1 inh,NadD inh,UCH37 inh,GRIN3A LBD mod
Cc1cc(NC(=O)c2cc3cccc([N+](=O)[O-])c3[nH]2)ccc1F,–,–,–,–,28.8
Cn1ccc2cc3c(cc21)CCN3C(=O)Nc1cccnc1,–,–,31,–,–
O=C(COC(=O)c1cc([N+](=O)[O-])ccc1N1CCOCC1)NCCc1ccccc1,–,–,–,–,16
COc1ccc(C)cc1NC(=O)C(NCC1CCCO1)c1ccccc1 (stereo not drawn),–,–,–,–,14.8
COc1ccc(OCCCC(=O)Nc2ccc(N3CCOCC3)cc2)cc1,–,–,–,–,28.3
CC(C)OC(=O)CC(=O)CSc1nc(-c2ccc(F)cc2)cc(-c2ccccc2)c1C#N,–,–,–,–,–
CC(NC(=O)c1ccco1)C(=O)N1CCN(c2ccccc2)CC1 (stereo not drawn),–,–,–,–,–
CN(C)S(=O)(=O)N1CCN(c2ccc([N+](=O)[O-])c(NC3CC3)c2)CC1,–,–,–,–,–
COC(=O)c1cc(NC(=O)Nc2cccc(Cl)c2)ccc1Cl,–,–,–,–,38
Cc1ccc(-c2cc(N)n3nc(-c4ccc(C)cc4)cc3n2)cc1,–,–,–,–,27
Fc1ccc2nc(Nc3nc4c(F)cccc4s3)sc2c1,–,–,–,–,23
Cc1ccc(NC(=O)C(C#N)=NNc2ccc(C(=O)O)cc2)c(C)c1,·,·,·,–,·
O=C(O)c1ccc(-c2nc(-c3ccccc3)c(-c3ccccc3)[nH]2)cc1,–,–,–,–,–
O=C(Nc1ccc(OCc2ccccc2)cc1)c1cccc([N+](=O)[O-])c1,–,–,–,–,27
CC1=C(c2ccccc2)[N+](=O)C2(CCCC2)N1[O-],–,–,–,–,–
CS(=O)(=O)Nc1ccc(C(=O)CC(=O)Nc2ccc([N+](=O)[O-])cc2)cc1,–,–,–,–,36.7
O=C(Cc1csc(-c2ccccc2)n1)Nc1ccc(C(F)(F)F)cc1,–,–,–,–,13.3
CC1CC2=C(NC(=S)NC2c2cccc(F)c2)/C(=C/c2cccc(F)c2)C1 (stereo not drawn),–,–,–,–,–
Nc1ccc2nc(-c3cc(Cl)c(N)c(Cl)c3)[nH]c2c1,–,–,–,–,11.7
COc1cccc2c1C(=O)c1c(O)c3c(c(O)c1C2=O)C[C@@](O)(C(C)=O)C[C@@H]3O[C@H]1C[C@H](N)[C@H](O)[C@H](C)O1,–,–,–,–,–
CCOc1ccc2nc(NC(=O)Nc3cccs3)sc2c1,–,–,–,–,26
Cc1ccc(Oc2ncccc2C=NO)cc1,·,·,·,–,·
O=C1C2C3C=CC(C3)C2C(=O)N1N=Cc1ccc(-c2ccccc2[N+](=O)[O-])o1 (stereo not drawn),·,·,·,–,·
CC(=NN)c1c(-c2ccccc2)c2cc(C)ccc2[nH]c1=O,·,·,·,–,·
CCOc1ccc(OCc2ccc(C(=O)NN=C(C)c3ccccn3)cc2)cc1,·,·,·,–,·
SMILES,ATG4B inh,SENP1 inh,NadD inh,UCH37 inh,GRIN3A LBD mod
CCOc1ccccc1C(=O)NC1CCN(Cc2ccccc2)CC1,–,–,–,–,–
CC(=O)Nc1cccc(NC(=O)Nc2cccc(F)c2)c1,–,–,–,–,29
O=C(Nc1ccccc1)Nc1cccc2cccnc12,–,–,–,–,13
COc1ccccc1C=NNc1ccccc1[N+](=O)[O-],·,·,·,–,·
O=C(Nc1ccccc1)N1CC=C(c2ccc(F)cc2)CC1,–,–,–,–,21.4
COc1cc(/C=N/NC(=O)c2ccc(COc3cc(C)ccc3C(C)C)cc2)cc(OC)c1O,–,–,–,·,21
O=C(NN=Cc1cccc(Oc2ccccc2)c1)c1cccc(O)c1,·,·,·,–,·
O=C(CN1CCN(Cc2ccccc2)CC1)NN=C/C=C\c1ccco1,·,·,·,–,·
O=C(CC1C(=O)N(c2ccc(Cl)cc2)C(=S)N1CCc1ccncc1)Nc1ccc(F)cc1 (stereo not drawn),–,–,–,–,29
C(=Nn1cnnc1)c1ccc(N2CCOCC2)cc1,·,·,·,–,·
C=C(C)COc1ccc(-c2n[nH]c(C)c2Oc2ccccc2OC)c(O)c1,–,–,–,35,–
Cc1csc(=O)n1CC(=O)Nc1ccc(Cl)c(Cl)c1,–,–,–,–,–
CC(=O)C(=NNc1cccc(C)c1)N1CCOCC1,·,·,·,–,·
Cc1ccc(C(=O)CC(=O)c2ccccc2)cc1,–,–,–,–,34.1
CC(/C=C/c1ccco1)=NNC(=O)CNc1ccc2ccccc2c1,·,·,·,–,·
COc1ccc(N2C(=O)C(CC(=O)Nc3ccc(Cl)cc3)N(NC(=O)c3cccc(F)c3)C2=S)cc1 (stereo not drawn),–,–,–,–,16
COc1ccc(CS(=O)(=O)CC(C)(O)c2ccccc2Cl)cc1 (stereo not drawn),–,–,–,·,16
CCOC(=O)COc1c(C=NOC)cc(Cl)cc1OC,·,·,·,–,·
CC(=NNS(=O)(=O)c1ccc(Br)cc1)c1ccncc1,·,·,·,–,·
Cc1ccc(NC(=O)c2nc[nH]c2C(=O)NCCCNC(=O)c2[nH]cnc2C(=O)Nc2ccc(C)cc2)cc1,–,–,–,·,–
COc1ccc(C=NNC(=O)C(=O)NCC2CCCO2)cc1 (stereo not drawn),·,·,·,–,·
O=C(COC(=O)C12CC3CC(CC(C3)C1)C2)Nc1nc2c(F)c(F)c(F)cc2s1,–,–,–,·,29
CCCN(C(=O)COC(=O)CNC(=O)c1ccc2ccccc2c1)c1c(N)n(Cc2ccccc2)c(=O)[nH]c1=O,–,–,–,–,20.8
O=C(NCc1ccccc1)c1c[nH]c2ccc(F)cc2c1=O,–,–,–,–,–
C=CCN1C(=O)C(=c2sc3nc(=O)c(Cc4ccccc4)nn3c2=O)c2ccccc21,·,·,·,–,·
SMILES,ATG4B inh,SENP1 inh,NadD inh,UCH37 inh,GRIN3A LBD mod
O=C(NC(NC(=S)Nc1c(Cl)cccc1Cl)C(Cl)(Cl)Cl)OCc1ccccc1 (stereo not drawn),–,–,–,–,16.9
Nc1nc(O)c(Sc2ccccc2[N+](=O)[O-])c(=O)[nH]1,–,–,–,–,16.6
Cc1ccc(C(=O)ON=Cc2ccc(N3CCOCC3)c([N+](=O)[O-])c2)cc1,·,·,·,–,·
COc1ccc(NC(=S)NCc2ccc(S(N)(=O)=O)cc2)cc1OC,–,–,–,–,–
O=C(Nc1cccc(F)c1)Nc1ccc2c(c1)OCO2,–,–,–,–,37
O=C(CN1CCOCC1)Nc1cc(C(F)(F)F)ccc1Cl,–,–,–,–,–
Cc1ccc(NC(=O)CCn2c(=O)[nH]c3ccsc3c2=O)cc1,–,–,–,–,–
O=c1c(Cl)c(N/N=C/c2ccc(Br)cc2)cnn1-c1ccccc1,–,–,–,·,13
NC(=O)CSc1ncc(-c2ccc([N+](=O)[O-])cc2)[nH]1,–,–,–,–,–
O=C(Nc1ccc(S(=O)(=O)Nc2cnc3ccccc3n2)cc1)c1ccc(Cl)cc1Cl,–,–,–,–,–
O=C(Nc1nccs1)c1ccc(N2C(=O)[C@@H]3[C@H](C2=O)[C@H]2C=C[C@@H]3C2)cc1,–,–,–,–,–
COc1ccc(NC(=O)c2cc(-c3cc(Cl)ccc3OC)n[nH]2)c(C)c1,·,–,–,·,·
O=C(NC1CC1)c1cc2c(s1)-c1ccccc1OC2,–,–,–,–,–
O=C(N/N=C/c1ccc2c(c1)OCO2)c1ccc(NC(=O)c2ccccc2Cl)cc1,–,–,–,·,22
COc1cccc(C=NNC(=O)c2ccc(Cn3cc(Br)c([N+](=O)[O-])n3)o2)c1O,·,·,·,–,·
COc1ccc(NC(=O)C#Cc2ccccc2)cc1,–,–,–,–,10.1
Cc1cccc(C)c1OCc1nc2ccccc2c(=O)n1/N=C/c1c[nH]c2ccccc12,–,–,–,·,30.7
